Consider 8 compounds from ChEMBL document CHEMBL3632559, “α-Halogenated oxaphosphinanes: Synthesis, unexpected reactions and evaluation as inhibitors of cancer cell proliferation” (Eur J Med Chem, 2015).

In one series the test system is Caco-2. Kind of series: Antiproliferative activity against human Caco2 cells after 72 hrs by MTT assay. Format: functional, cell-based. Background: Tetrazolium assays rely on reduction of a dye to a coloured formazan, in cell work by metabolically active cells.
Another series concerns MDA-MB-231. Kind of series: Antiproliferative activity against human MDA-MB-231 cells after 72 hrs by MTT assay. Format: functional, cell-based.
Series [1] deals with MDA-MB-435. The series is described as follows: Antiinvasive activity in human MDA-MB-435 cells after 24 hrs by matrigel assay in presence of HGF. Format: functional, cell-based. The following applies: read-out: Ki. In a few lines:
(§1)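 Boyden chamber inserts loaded with Matrigel diluted 33-fold in PBS, with HGF in the lower chamber. Cells resuspended in DMEM with 0.1% BSA were plated in the upper compartment and incubated 24 h with or without compound. Cells on the lower membrane surface were methanol-fixed, crystal violet-stained and counted. % Inh was computed against untreated migration. Run in triplicate. EC50/Ki were obtained by Hill fit of dose-log response curves.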

Series [2] can be described thus: Antiproliferative activity against mouse B16F10 cells after 72 hrs by MTT assay. The settings on record: B16-F10, 72 h. In kind it is functional, cell-based.
For the next series, the system named is DU-145. Kind of series: Antiproliferative activity against human DU145 cells after 72 hrs by MTT assay. Format: functional, cell-based.
Series [3] relates to MDA-MB-435. The series is described as follows: Antiproliferative activity against human MDA-MB-435 cells after 72 hrs by MTT assay. The following applies: MDA-MB-435, 72 h. In kind it is functional, cell-based.
A short description of series [4]: Antimigratory activity in mouse B16F10 cells after 24 hrs by vitronectin-coated boyden chamber assay. Format: functional, cell-based. The following applies: b16-f10. In outline: (§2)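 Boyden chamber inserts were coated overnight with laminin, fibronectin or vitronectin (human plasma), PBS-washed and blocked 1 h with 0.5% BSA. Cells in DMEM/0.1% BSA were placed in the upper compartment for 24 h with or without compound. Non-migrating cells were wiped off; lower-side cells were methanol-fixed, crystal violet-stained and counted. Run in triplicate. Ki came from Hill fit of dose-log response curves.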

Series [5] can be described thus: Antiproliferative activity against human HuH7 cells after 72 hrs by MTT assay. In kind it is functional, cell-based. The following applies: Huh-7, 72 h.
Series [6] concerns MDA-MB-435. The series is described as follows: Antimigratory activity in human MDA-MB-435 cells after 24 hrs by laminin-coated boyden chamber assay. In kind it is functional, cell-based. In outline: as §2
For series [7], the system named is MDA-MB-435. The series is described as follows: Antimigratory activity in human MDA-MB-435 cells after 24 hrs by vitronectin-coated boyden chamber assay. In kind it is functional, cell-based. In outline: as §2
Series [8] in a line: Antimigratory activity in mouse B16F10 cells after 24 hrs by laminin-coated boyden chamber assay. In kind it is functional, cell-based. The following applies: b16-f10. In a few lines:
as §2

The nature of series [9]: Cytotoxicity against mouse B16F10 cells. In kind it is cell-based. The settings on record: b16-f10.
Series [10] is described as follows: Antiinvasive activity in mouse B16F10 cells after 24 hrs by matrigel assay in presence of HGF. In kind it is functional, cell-based. The settings on record: b16-f10. In a few lines:
as §1

For series [11], the system named is MDA-MB-435. The series is described as follows: Cytotoxicity against human MDA-MB-435 cells. Format: cell-based.
Series [12] deals with MDA-MB-435. Kind of series: Antimigratory activity in human MDA-MB-435 cells after 24 hrs by fibronectin-coated boyden chamber assay. In kind it is functional, cell-based. In outline:
as §2

Series [13] in a line: Antimigratory activity in mouse B16F10 cells after 24 hrs by fibronectin-coated boyden chamber assay. Format: functional, cell-based. The settings on record: b16-f10. In outline:
as §2

[14] abbreviates: Homo sapiens, Caco-2, 72 h, read-out: IC50.
The mark [15] stands for this setting: Homo sapiens, MDA-MB-231, 72 h, read-out: IC50.
Setting [16] is: Homo sapiens, DU-145, 72 h, read-out: IC50.

As a reminder, the IC50 is the point on the concentration scale where inhibition reaches its midpoint. What is called Ki is a dissociation constant, usually derived from enzyme kinetics or from competition with a known ligand.

Each structure is given as a SMILES string.

With `O=[P@@]1(c2ccccc2)O[C@H](COCc2ccccc2)[C@@H](OCc2ccccc2)[C@H](OCc2ccccc2)[C@H]1Cl`, the IC50 was determined as 24800 nM in the series on Caco-2 (setting [14]); 359 nM with MDA-MB-231 (setting [15]); 7.7 nM in series [2]; 226 nM with DU-145 (setting [16]); 1.6 nM in the series on MDA-MB-435 [3]; 1170 nM in series [5]. Besides, the EC50 in the series on MDA-MB-435 [1] stood at 35 nM. Also, the Ki in series [4] turned out to be 380 nM; with MDA-MB-435 [6], 32 nM; in the series with MDA-MB-435 [7], 52 nM; in [8] it was 13 nM; in [10] it was 37 nM; in the series with MDA-MB-435 [12], 36 nM. In [13], this compound came in with a Ki of 18 nM. Besides, the Activity entry (in series [9]; in the series on MDA-MB-435 [11]) was “Toxic” in each case.
Take `O=[P@@]1(c2ccccc2)O[C@H](COCc2ccccc2)[C@@H](OCc2ccccc2)[C@H](OCc2ccccc2)[C@@H]1Br`: the 50% inhibitory concentration (IC50) is 24700 nM in the series on Caco-2 (setting [14]); 445 nM with MDA-MB-231 (setting [15]); 4.6 nM in series [2]; 102 nM with DU-145 (setting [16]); 0.2 nM in the series with MDA-MB-435 [3]; 11.6 nM in series [5]. Also, the EC50 in the series with MDA-MB-435 [1] amounted to 13 nM. The Ki in [4] came to 21 nM; in the series on MDA-MB-435 [6], 34 nM; in the series with MDA-MB-435 [7] it was 46 nM; in series [8], 10 nM; in series [10] it was 17 nM; with MDA-MB-435 [12], 39 nM. The Ki in series [13] was 46 nM.
On to `O=[P@@]1(c2ccccc2)O[C@H](COCc2ccccc2)[C@@H](OCc2ccccc2)[C@H](OCc2ccccc2)[C@@H]1Cl`, for which, in the series with MDA-MB-435 [1], the EC50 stood at 36 nM. Also, the Ki in [4] stood at 34 nM; with MDA-MB-435 [6], 23 nM; with MDA-MB-435 [7], 41 nM; in series [8] it was 19 nM; in [10], 35 nM; in the series on MDA-MB-435 [12], 28 nM. The compound also yielded an inhibitory constant (Ki) in series [13] of 49 nM.
With `O=[P@@]1(c2ccccc2)O[C@H](COCc2ccccc2)[C@@H](OCc2ccccc2)[C@H](OCc2ccccc2)[C@H]1F`, the half-maximal inhibitory concentration (IC50) result in the series on Caco-2 (caco-2) is “Not Active”; with MDA-MB-231 (mda-mb-231), “Not Active”; in series [2] it was 1.7 nM; with DU-145 (du-145) it was “Not Active”; in the series on MDA-MB-435 [3] it was 1.45 nM; in series [5] it was 12.1 nM. The EC50 with MDA-MB-435 [1] amounted to 31 nM. Further, the inhibitory constant (Ki) was 40 nM in [4]; 34 nM with MDA-MB-435 [6]; 66 nM in the series on MDA-MB-435 [7]; 16 nM in series [8]; 33 nM in series [10]; 28 nM in the series with MDA-MB-435 [12]. Besides, the Ki in [13] was 22 nM.
As for `O=[P@@]1(c2ccccc2)O[C@H](COCc2ccccc2)[C@@H](OCc2ccccc2)[C@H](OCc2ccccc2)[C@H]1Br`, the IC50 in the series with Caco-2 (setting [14]) was 29500 nM; with MDA-MB-231 (setting [15]), 432 nM; in [2] it was 3.8 nM; with DU-145 (setting [16]), 86.5 nM; in the series on MDA-MB-435 [3] it was 0.35 nM; in series [5], 15.8 nM. Also, the EC50 in the series with MDA-MB-435 [1] turned out to be 30 nM. The inhibitory constant (Ki) came to 50 nM in series [4]; 42 nM in the series with MDA-MB-435 [6]; 78 nM with MDA-MB-435 [7]; 20 nM in series [8]; 32 nM in series [10]; 28 nM in the series on MDA-MB-435 [12]. Moreover, affinity in [13] was put at a Ki of 30 nM.
As for `O=[P@@]1(c2ccccc2)O[C@H](COCc2ccccc2)[C@@H](OCc2ccccc2)[C@H](OCc2ccccc2)[C@@H]1I`, the half-inhibitory concentration (IC50) in the series on Caco-2 (setting [14]) was determined as 20500 nM; in the series on MDA-MB-231 (setting [15]), 466 nM; in [2] it was 7.7 nM; with DU-145 (setting [16]) it was 215 nM; with MDA-MB-435 [3] it was 0.55 nM; in series [5] it was 229 nM. Further, the EC50 in the series with MDA-MB-435 [1] was determined as 28 nM. The Ki in series [4] came out at 44 nM; in the series on MDA-MB-435 [6], 25 nM; in the series with MDA-MB-435 [7] it was 43 nM; in [8] it was 17 nM; in [10], 29 nM; in the series with MDA-MB-435 [12] it was 29 nM. The inhibitory constant (Ki) in [13] was 16 nM.
Turning to `O=[P@]1(c2ccccc2)C=C(OCc2ccccc2)[C@H](OCc2ccccc2)[C@@H](COCc2ccccc2)O1`, the half-maximal inhibitory concentration (IC50) turned out to be 28400 nM in the series on Caco-2 (setting [14]); 286 nM in the series with MDA-MB-231 (setting [15]); 4.4 nM in series [2]; 116 nM in the series on DU-145 (setting [16]); 0.52 nM in the series with MDA-MB-435 [3]; 37.5 nM in series [5].
On to `O=[P@@]1(c2ccccc2)O[C@H](COCc2ccccc2)[C@@H](OCc2ccccc2)[C@H](OCc2ccccc2)[C@H]1I`, for which the IC50 in the series with Caco-2 (setting [14]) worked out at 28600 nM; in the series with MDA-MB-231 (setting [15]), 478 nM; in series [2] it was 4 nM; in the series on DU-145 (setting [16]), 104 nM; in the series with MDA-MB-435 [3] it was 0.3 nM; in [5] it was 13 nM. For the same compound, the EC50 in the series with MDA-MB-435 [1] worked out at 35 nM. The Ki in [4] was 35 nM; in the series with MDA-MB-435 [6], 23 nM; in the series on MDA-MB-435 [7], 101 nM; in series [8], 16 nM; in [10], 37 nM; in the series on MDA-MB-435 [12], 28 nM. This compound also came in with an inhibition constant (Ki) in series [13] of 20 nM. The Activity entry (in series [9]; in the series on MDA-MB-435 [11]) was “Toxic” throughout.
